Here are results for 8 compounds from ChEMBL document CHEMBL3792306, “Antichagasic and trichomonacidal activity of 1-substituted 2-benzyl-5-nitroindazolin-3-ones and 3-alkoxy-2-benzyl-5-nitro-2H-indazoles” (Eur J Med Chem, 2016).

Each structure is given as a SMILES string.

Data set [1] can be described thus: Selectivity index, ratio of LC50 for mouse L929 cells to IC50 for Trypanosoma cruzi CL-B5 lacZ epimastigotes […]. It is filed as toxicity, cell-based. The note with it: read-out: Ratio LC50/IC50. Summed up: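 SI = LC50 (L929, 48 h resazurin) / epimastigote IC50. […] CPRG (200 µM final, 0.9% Triton X-100, pH 7.4) added for 3 h at 37 °C, A595 read. Triplicates, n = 3; IC50 from %EGI curves.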

The nature of data set [2]: Cytotoxicity against african green monkey Vero cells assessed as inhibition of cell growth after 24 hrs by resazurin dye based fluorescence assay. As to conditions: chlorocebus sabaeus. The procedure, abridged: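 Vero CCL-81 cells (50,000/well, RPMI with 10% FBS) attached 6 h at 37 °C, then 24 h with compound. Resazurin added for 3 h, fluorescence at ex 535/em 590 nm. Triplicates in two independent assays; CC50 and 95% confidence limits by probit analysis.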
A general note: Alamar Blue is a resazurin reagent that responds to reducing activity.

Data set [3] concerns Trypanosoma cruzi. As to the kind of experiment: Antichagasic activity against Trypanosoma cruzi CL-B5 epimastigotes […] assessed as growth inhibition after 72 hrs by beta galactosidase reporter gene assay. It is filed as functional, organism-based. The procedure, abridged: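 Then CPRG (200 µM final, pH 7.4) in Triton X-100 added for 3 h at 37 °C, A595 read. Triplicates, three independent runs; IC50 from dose–response of %growth inhibition, mean ± SD.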
(In general: In a reporter assay the amount or activity of a reporter protein is the signal.)

The nature of data set [4]: Selectivity index, ratio of CC50 for african green monkey Vero cells to IC50 for metronidazole-sensitive Trichomonas vaginalis JH31A#4 trophozoites. It is filed as functional. The procedure, abridged: (§1)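 Selectivity index = Vero CC50 (24 h resazurin, probit) divided by trophozoite IC50 (24 h resazurin, probit) for the named T. vaginalis isolate.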
The subject of data set [5] is Trypanosoma cruzi. Kind of data set: Antichagasic activity against Trypanosoma cruzi CL-B5 intracellular amastigotes in mouse L929 cells assessed as growth inhibition after 7 days by beta galactosidase reporter gene assay. It counts as functional, organism-based. The note with it: CL-B5, L929, 168 h. The procedure, abridged: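 L929 fibroblasts (10,000/well, MEM) infected overnight at 33 °C, 5% CO₂ with CL-B5 lacZ tissue-culture trypomastigotes (1:6 cell:parasite). Washed, then 7 days with compound in fresh MEM. CPRG (400 µM final, pH 7.4) in 3% Triton X-100 for 3 h at 37 °C, A595. Triplicates; IC50 from %amastigote growth inhibition curves, mean ± SD.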

Data set [6] can be described thus: Cytotoxicity against mouse L929 cells after 48 hrs by resazurin assay. As to conditions: read-out: LC50. It is filed as cell-based. The procedure, abridged:
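L929 fibroblasts, 15×10^3 cells/well in MEM, attached 3 h. Exposed to compounds for 48 h at 37 °C, 5% CO2. Resazurin (2 mM solution in PBS) added for 3 h; fluorescence read at 535/590 nm to give % cytotoxicity. Triplicate wells, three independent runs. LC50 taken from concentration vs %C curves, mean ± SD.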

Data set [7] can be described thus: Selectivity index, ratio of LC50 for mouse L929 cells to IC50 for Trypanosoma cruzi CL-B5 lacZ amastigotes in mouse L929 cells. It is filed as toxicity, cell-based. As to conditions: read-out: Ratio LC50/IC50. Summed up: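 SI = LC50 (L929, 48 h resazurin) / amastigote IC50. Amastigotes: L929 cells (10,000/well, MEM) infected overnight at 33 °C with CL-B5 lacZ tissue-culture trypomastigotes (1:6 cell:parasite), washed, then exposed to compounds for 7 days. CPRG (400 µM final, 3% Triton X-100, pH 7.4) added for 3 h at 37 °C, A595 read. Triplicates; IC50 from %AGI curves. Assayed only when epimastigote SI warranted.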

Data set [8] is described as follows: Cytotoxicity against african green monkey Vero cells assessed as inhibition of cell growth at 300 uM after 24 hrs by resazurin dye based fluorescence assay. The note with it: chlorocebus sabaeus, read-out: Activity.
For data set [9], the system named is Trichomonas vaginalis. As to the kind of experiment: Trichomonacidal activity against metronidazole-sensitive Trichomonas vaginalis JH31A#4 trophozoites after 24 hrs by resazurin dye based fluorescence assay. It counts as functional, organism-based. The note with it: JH31A#4, 24 h. The procedure, abridged: (§2)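 Trophozoites in TYM with 10% FBS, 37 °C, 5% CO₂, seeded at 10⁵/mL in glass tubes. After 5 h, compounds added at 9.37–300 µM final (DMSO <0.2%). Viability read by resazurin fluorimetry after 24 h at 37 °C. Metronidazole 25 µM as reference. At least two runs in triplicate; IC50 with 95% limits by probit.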

Data set [10] in a line: Selectivity index, ratio of CC50 for african green monkey Vero cells to IC50 for metronidazole-resistant Trichomonas vaginalis IR78 trophozoites. It is filed as functional. Summed up: as §1
In data set [11] the test system is Trichomonas vaginalis. As to the kind of experiment: Trichomonacidal activity against metronidazole-resistant Trichomonas vaginalis IR78 trophozoites after 24 hrs by resazurin dye based fluorescence assay. It is filed as functional, organism-based. The note with it: IR78, 24 h. Summed up: as §2
In data set [12] the test system is Trypanosoma cruzi. As to the kind of experiment: Antichagasic activity against Trypanosoma cruzi Y strain epimastigotes […] assessed as growth inhibition after 48 hrs by resazurin assay. It counts as functional, organism-based. Summed up: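 Y strain epimastigotes (3 × 10⁶/mL, log phase, pre-grown overnight at 28 °C) exposed 48 h at 28 °C, cell-free. Resazurin added for 5 more h, fluorescence read at ex 535/em 590 nm. Triplicates, three independent runs; IC50 from %growth inhibition curves, mean ± SD.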

A short description of data set [13]: Cytotoxicity against mouse Cardiomyocytes after 48 hrs by Prestoblue assay. Also noted: species or system Cardiomyocyte. The note with it: read-out: LC50. Summed up:
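Primary embryonic cardiac cells from Swiss mice, grown in DMEM with CaCl2, L-glutamine, 5% FBS and chick embryo extract. Seeded at 6×10^4 cells/well on gelatin, pre-incubated 24 h, then exposed to compounds for 48 h at 37 °C, 5% CO2. Morphology and contractility checked by light microscopy. PrestoBlue added for 5 h, absorbance read at 570/600 nm. Triplicates, n = 3; LC50 from dose–response, mean ± SD.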

The subject of data set [14] is Trypanosoma cruzi. As to the kind of experiment: Antichagasic activity against Trypanosoma cruzi Y strain amastigotes in mouse cardiomyocytes assessed as growth inhibition after 48 hrs by giemsa staining based assay. It counts as functional, organism-based. The procedure, abridged:
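Primary embryonic Swiss mouse cardiac cells (100,000/well on gelatin-coated coverslips) infected 24 h with Y strain bloodstream trypomastigotes (1:10), washed, then 48 h with compound in DMEM. Bouin-fixed, Giemsa-stained. Infected cells and parasites per infected cell scored in 400 cells in duplicate; endocytic index = product. IC50 from %EI curves, mean ± SD.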

Data set [15] relates to Trypanosoma cruzi. As to the kind of experiment: Antichagasic activity against Trypanosoma cruzi Tulahuen amastigotes in mouse L929 cells assessed as growth inhibition after 96 hrs by beta galactosidase reporter gene assay. It counts as functional, organism-based. As to conditions: L929, 96 h. The procedure, abridged:
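L929 cells (4000/well, RPMIS) held 24 h at 37 °C, then exposed 2 h to Tulahuen C4 lacZ trypomastigotes (1:10). Infection established 48 h, then compounds for 96 h at 37 °C, 5% CO₂. 500 µM CPRG in 0.5% Nonidet P40 for 18 h, A570. Triplicates; IC50 from %inhibition curves, mean ± SD.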

Broadly, the IC50 is the point on the concentration scale where inhibition reaches its midpoint. Turning to `CN(C)C(=O)CCCn1c2ccc([N+](=O)[O-])cc2c(=O)n1Cc1ccccc1`, the selectivity ratio in [1] was > 66.3; in [7], > 474. Moreover, the CC50 at 24 h in [2] is > 300 µM. Further, the IC50 was found to be 3.86 µM in data set [3], 0.54 µM in [5] and 48.9 µM in [9]. The “Ratio CC50/IC50” value in data set [4] is on record as >6.1. In data set [6], the CC50 at 48 h is > 256 µM. For the same compound, the inhibition at 24 h, 300 µM in data set [8] is < 20%.
Regarding `O=[N+]([O-])c1ccc2nn(Cc3ccccc3)c(OCCO)c2c1`, the CC50 at 24 h in [2] is > 300 µM. In addition, the IC50 is > 256 µM in [3], 9.82 µM in data set [9] and 49.8 µM in [11]. Besides, the entries for the “Ratio CC50/IC50” value in data set [4] and in [10] were >30.5 and >6, respectively. In addition, the CC50 at 48 h in data set [6] was > 256 µM. The inhibition at 24 h, 300 µM in [8] is 14.7%.
Consider `O=c1c2cc([N+](=O)[O-])ccc2n(CCO)n1Cc1ccccc1`, for which the figures for the selectivity ratio in data set [1] and in data set [7] were > 162 and > 1160, respectively. The CC50 at 24 h in data set [2] was > 300 µM. Also, the IC50 was found to be 1.58 µM in data set [3]; 3.18 µM in data set [12]; 0.22 µM in data set [5]; 0.6 µM in data set [14]; 0.81 µM in data set [15]; 17.9 µM in data set [9]. Moreover, in [4], the “Ratio CC50/IC50” value was >16.7. The CC50 at 48 h in data set [13] is > 100 µM; in data set [6], > 256 µM. Besides, the inhibition at 24 h, 300 µM in data set [8] is < 20%.
As for `O=[N+]([O-])c1ccc2nn(Cc3ccccc3)c(OCCCO)c2c1`, in data set [1], the selectivity ratio is > 3.94. The CC50 at 24 h in data set [2] was > 300 µM. Further, the IC50 in [3] came to 64.9 µM; in [9], 7.25 µM; in data set [11], 9.11 µM. Further, the results for the “Ratio CC50/IC50” value in data set [4] and in [10] were >41.4 and >32.9, respectively. For the same compound, in data set [6], the CC50 at 48 h is > 256 µM. In data set [8], the inhibition at 24 h, 300 µM was 14.5%.
As for `O=[N+]([O-])c1ccc2nn(Cc3ccccc3)c(OCCCBr)c2c1`, the selectivity ratio in data set [1] turned out to be 1.51. In addition, in data set [2], the CC50 at 24 h stood at 539 µM. Besides, the IC50 in data set [3] stood at 39 µM; in data set [9], 18.6 µM; in data set [11], 39.1 µM. In addition, the “Ratio CC50/IC50” value in data set [4] is reported as 29; in [10], 13.8. The CC50 at 48 h in [6] is 59 µM. In addition, in data set [8], the inhibition at 24 h, 300 µM was < 20%.
Turning to `COC(=O)CCOc1c2cc([N+](=O)[O-])ccc2nn1Cc1ccccc1`, the CC50 at 24 h in [2] is > 300 µM. Moreover, the figures for the IC50 in [3] and in [9] were > 256 µM and 43 µM, respectively. Also, the “Ratio CC50/IC50” value in data set [4] was >7. For the same compound, the CC50 at 48 h in [6] was > 256 µM. Also, in [8], the inhibition at 24 h, 300 µM was < 20%.
On to `O=C(Cn1ccnc1[N+](=O)[O-])NCc1ccccc1` [BENZNIDAZOLE], for which the selectivity ratio is > 11.3 in data set [1] and > 376 in data set [7]. Moreover, the IC50 was determined as 22.7 µM in data set [3], 0.68 µM in [5], 1.77 µM in [14] and 1.66 µM in data set [15]. In addition, the CC50 at 48 h in [13] was > 100 µM; in data set [6], > 256 µM.
For `Cc1ncc([N+](=O)[O-])n1CCO` [METRONIDAZOLE], the CC50 at 24 h in data set [2] is > 600 µM. Also, the “Ratio CC50/IC50” value in data set [4] and in [10] was >100 in each case. Moreover, the half-inhibitory concentration (IC50) in [9] was 1.43 µM; in [11], 5.78 µM.
